According to paper PMC4065287 (Diabetes Therapy, 2014):
Values joined by “and” are separate entries in the source; they are usually repeats but may differ in a detail not shown here. Identical values can stand only once. “Also recorded” adds a separate entry of the source. Like-named read-outs stand apart in the source and are kept apart here.

Key:
[1] = system: SGLT2; conditions: cited from earlier work
[2] = system: CD-1 mice; conditions: 2-year study; cited from earlier work
[3] = system: SD rats; conditions: cited from earlier work
[4] = Urinary exposure extrapolations from bridging studies; format: in vivo; conditions: mice, rats, and dogs
[5] = system: human bladder transitional cell carcinoma (TCC) cell lines (T24, TCCSUP, UM-UC-3, J82, SW780, and EJ-1); test: In vitro cell proliferation of bladder TCC cell lines with test compounds; format: cell-based; conditions: 0.2, 2, 20 μg/mL, serum-free medium, 72 h
Summary of the method: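 Low-passage TCC lines (<6 months from thaw) were seeded at 20,000 or 40,000 cells/well in RPMI 1640 + 10% FBS. After 24 h adherence and 24 h serum-free, cells got medium-only vehicle or test compound (0.2, 2, 20 μg/mL) serum-free for 72 h. Controls were a return to 10% FBS and continuous serum. Percent confluence was imaged every 2 h to build growth curves.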

[6] = system: EJ-1 tumor xenografts; test: In vivo mouse xenograft study, EJ-1; design: species or system athymic nude mice
[7] = system: Salmonella typhimurium stains TA98, TA100, TA1535, and TA1537; conditions: maximum concentrations (≤5,000 μg/plate) with or without metabolic activation
[8] = system: Escherichia coli strain WP2 uvrA; conditions: maximum concentrations (≤5,000 μg/plate) with or without metabolic activation
[9] = system: Chinese hamster ovary (CHO) cells
[10] = system: peripheral blood lymphocytes; conditions: up to 200 mg/kg per day for 1 month
[11] = system: bone marrow polychromatic erythrocytes
[12] = system: primary hepatocyte cultures; conditions: single oral dose up to 700 mg/kg
[13] = system: CD-1 mice; conditions: for carcinogenicity: oral gavage up to 24 months
[14] = system: Harlan SD rats
[15] = system: Beagle dogs
[16] = system: liver, skeletal muscle, kidney, and adipose tissues; conditions: male ZDF rats vs vehicle
[17] = 2-year rodent carcinogenicity studies
[18] = human plasma after 10 mg MRHD of dapagliflozin; cited from earlier work
[19] = system: more than 330 receptors, enzymes, ion channels, and transporters; conditions: cited from earlier work
[20] = in vivo; conditions: both, Sprague-Dawley, rat, plasma, po, 200 mg/kg per day
[21] = cited from earlier work
[22] = human subjects, 10 mg dose; cited from earlier work
[23] = chronic toxicology studies; cited from earlier work
[24] = system: hormone receptors; conditions: cited from earlier work
[25] = cited from earlier work; remark: listed apart in the source
[26] = system: TCC cell lines (T24, TCCSUP, UM-UC-3, J82, and SW780); test: In vitro cell proliferation of bladder TCC cell lines with increasing glucose; format: cell-based, human
Summary of the method: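 Five TCC lines seeded at 40,000 or 80,000 cells/well in RPMI 1640 with 10% FBS, glucose set to 11 (control), 25, 35 or 50 mM. Cells were incubated 145 h in the incubator with live-cell imaging. Percent confluence was read every 2 h and growth curves were built over 145 h.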

## Cc1ccc([C@@H]2O[C@H](CO)[C@@H](O)[C@H](O)[C@H]2O)cc1Cc1ccc(-c2ccc(F)cc2)s1 [canagliflozin]
[1]
  selectivity for SGLT2 than for SGLT1: 200 ×
[2]
  exposure multiple of clinical exposures: 14 ×
  incidence of neoplasms or preneoplastic lesions: did not increase the incidence
[3]
  exposure multiple with increased incidence of neoplasms of the adrenals: ≥ 12 ×
  exposure multiple with increased incidence of neoplasms of the renal tubules: ≥ 12 ×

## CCOc1ccc(Cc2cc([C@@H]3O[C@H](CO)[C@@H](O)[C@H](O)[C@H]3O)ccc2Cl)cc1 [dapagliflozin, (2S,3R,4R,5S,6R)-2-[4-chloro-3-(4-ethoxybenzyl)phenyl]-6-(hydroxymethyl)tetrahydro-2H-pyran-3,4,5-triol]
[4]
  extrapolated urinary concentrations relative to humans: > 700 ×
[5]
  in vitro TCC proliferation: did not affect
[6]; EJ-1 and UM-UC-3 xenograft mice
  body weight of treated animals: no effect
[6]; EJ-1 and UM-UC-3 xenograft mice, parent
  exposure multiple of human clinical exposures: up to 75 ×
[6]; mouse, in vivo
  growth of tumor xenografts: no effect; also recorded: similar
[7]
  bacterial reverse-mutation assay: negative
[8]
  bacterial reverse-mutation assay: negative
[9]
  level that produced cytogenetic alterations in vitro: 100 µg/mL
[9]; absence of S9 stimulation
  chromosomal aberration induction: negative
[9]; with metabolic stimulation
  clastogenic concentrations relative to total C max in humans with MRHD 10 mg: ≥ 735 times
[10]
  AUC multiple of MRHD: ≤ 2,602 × MRHD
  C max multiple of MRHD: ≤ 544 × MRHD
  clastogenicity in peripheral blood lymphocytes: no evidence of clastogenicity
[11]; 2 weeks, up to 250 mg/kg per day
  bone marrow micronucleus genotoxicity: not genotoxic
[11]; 3 days, up to 700 mg/kg per day
  bone marrow micronucleus genotoxicity: not genotoxic
[12]
  unscheduled DNA synthesis: did not induce an increase
[13]; females 2 mg/kg per day
  exposure (AUC) multiple relative to human AUC at 10 mg: ~11 ×
[13]; females 10 mg/kg per day
  exposure (AUC) multiple relative to human AUC at 10 mg: ~52 ×
[13]; females 20 mg/kg per day
  exposure (AUC) multiple relative to human AUC at 10 mg: ~105 ×
[13]; females, doses ≤20 mg/kg per day
  carcinogenicity: not carcinogenic
[13]; lymphoreticular, uterus and cervix, lung, liver neoplasms
  incidence of background tumors or time to onset: did not increase the incidence
[13]; male mice
  urinary bladder hyperplasia versus control: did not increase urinary bladder hyperplasia
[13]; males 5 mg/kg per day
  exposure (AUC) multiple relative to human AUC at 10 mg: approximately 4 ×
[13]; males 15 mg/kg per day
  exposure (AUC) multiple relative to human AUC at 10 mg: ~14 ×
[13]; males 40 mg/kg per day
  exposure (AUC) multiple relative to human AUC at 10 mg: ~72 ×
[13]; males, doses ≤40 mg/kg per day
  carcinogenicity: not carcinogenic
[14]; doses up to 10 mg/kg per day
  carcinogenicity: not carcinogenic
[14]; females 0.5 mg/kg per day
  exposure (AUC) multiple relative to human AUC at 10 mg: ~9 ×
[14]; females 2 mg/kg per day
  exposure (AUC) multiple relative to human AUC at 10 mg: ~34 ×
[14]; males only
  microscopic changes in the kidney: exacerbation in severity of CPN and increased incidence and severity of minimal to marked atypical hyperplasia of renal cortical tubules
[14]; rat, in vivo
  neoplasms affecting the renal tubules, adrenal gland, or testicular Leydig cells: no dapagliflozin-related neoplasms
  tumors or preneoplastic lesions in the urinary bladder: no indications of any dapagliflozin-related tumors or preneoplastic lesions
[15]; 1 year
  proliferative or hyperplastic changes of the urinary bladder: did not show dapagliflozin-related proliferative or hyperplastic changes
[15]; 1 year, supratherapeutic doses
  exposure multiple of human clinical exposure: > 3,300 × and > 3,000 ×
[15]; treated dogs (control 5–13 mg per day)
  urinary glucose excretion: 8,711–32,200 mg per day
[16]
  probe sets showing significant changes: less than 1%
[17]
  levels of urinary glucose: ~200 mM
[18]
  maximum observed plasma concentration (C max): 0.136 µg/mL
[1]
  selectivity for SGLT2 than for SGLT1: 1,200 ×
[19]
  off-target interactions: no off-target interactions
[20]
  Cmax: 63 to 74 µg/mL
[21]; July 15, 2011 cutoff (control 1.4%)
  overall incidence of malignancies and unspecified tumors: 1.5%
[21]; dapagliflozin groups (placebo 0.03)
  urinary bladder tumors, incidence rate: 0.15
[21]; dapagliflozin groups (placebo 1)
  urinary bladder tumors, number of cases: 9
[21]; of 5,501 patients, July 15, 2011 cutoff
  bladder cancer cases, percent of patients: 0.16%
[22]
  urinary glucose, mean: 166 mM
[23]
  levels of urinary glucose: 400 to 500 mM
[24]
  binding to hormone receptors: did not bind
[25]
  oral bioavailability: good
  volume of distribution: high

## OC[C@H]1OC(O)[C@H](O)[C@@H](O)[C@@H]1O (some centres unmarked) [glucose]
[26]; J82, 25 mM
  reduction of growth: 37%
[26]; SW780, 25 mM
  growth: did not substantially alter
[26]; T24, 25 mM
  growth: did not substantially alter
[26]; T24, 35 mM
  reduction of growth: 83%
[26]; TCCSUP, 25 mM
  reduction of growth: 42%
[26]; UM-UC-3, 25 mM
  reduction of growth: 73%
[26]; all cell lines at 35 mM and 50 mM, except T24 at 35 mM
  growth: completely inhibited
